Data as given in ChEMBL document CHEMBL3425405, “Discovery of Small Molecules for Up-Regulating the Translation of Antiamyloidogenic Secretase, a Disintegrin and Metalloproteinase 10 (ADAM10), by Binding to the G-Quadruplex-Forming Sequence in the 5' Untranslated Region (UTR) of Its mRNA” (J Med Chem, 2015).
Activity calls are given as the source filed them. The calls are words filed in the database; no cut-off is given here.

What was measured:
[1] = Binding affinity to 5'-end biotinylated ADAM10 A10-RNA QGRS (unknown origin) by surface plasmon resonance assay method
Outline: (§1)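 SPR with 5′-biotinylated A10-RNA-Wt or A10-RNA-Mut immobilized on a neutravidin chip in running buffer (50 mM Tris-HCl pH 7.5, 100 mM KCl). Ligand serial dilutions in running buffer injected at 20 μL/min for association, then dissociation. Chip regenerated with 50 mM NaOH between runs.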

[2] = Binding affinity to 5'-end biotinylated ADAM10 A10-mutant RNA QGRS (unknown origin) by surface plasmon resonance assay method; outline: as §1
HeLa = assay: Binding affinity to ADAM10 A10-RNA QGRS (unknown origin) transfected in human HeLa cells assessed as increase in ADAM10 translation efficiency at 2 uM after 24 hrs by Renilla/firefly dual luciferase reporter assay; assay type: cell-based
Outline: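 HeLa cells transfected with 0.8 μg A10-Wt, A10-Mut or A10-Del plasmid (G-quadruplex motif upstream of Renilla in psiCHECK-2). Screening: 24 h at a single 2 μM concentration. Follow-up: plasmid for 12 h, then 0, 0.5, 1 or 2.5 μM for 24 h. Renilla normalized to firefly, relative to untreated control; mean ± SD of three independent measurements.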

[3] = Toxicity against APP expressing HEK cells assessed as reduction in cell viability after 48 hrs by MTT assay; assay type: cell-based, HEK293; details: human
[4] = Toxicity against human HeLa cells assessed as reduction in cell viability after 24 hrs by MTT assay; assay type: cell-based

With C[n+]1c(/C=C/c2ccc(O)cc2)ccc2ccccc21 the Kd [1] was 15.9 µM and the Activity [2] was “inactive”.

For CCn1c2ccccc2c2cc(/C=C/c3cc(N4CCN(CCN(C)C)CC4)c4ccccc4[n+]3C)ccc21, the Kd [1] was > 50 µM and the Activity [2] was “inactive”.

In the case of C[n+]1c(/C=C/c2cc3ccccc3[nH]2)ccc2ccccc21, the Activity (HeLa) is reported as 119%, the IC50 at 48 h [3] is reported as 12.4 µM and the Kd [1] is reported as 3.4 µM. For the same molecule, the IC50 at 24 h [4] was > 50 µM and the Activity [2] was “inactive”.

With CN1CCN(c2cc(/C=C/c3ccc(N4CCOCC4)cc3)nc3ccccc23)CC1 the Kd [1] was 47.6 µM and the Activity [2] was “inactive”.

For COc1cc(/C=C/c2ccc3ccccc3[n+]2C)ccc1F, the Kd [1] was 18 µM and the Activity [2] was “inactive”.

For COc1cc(/C=C/c2cc(N3CCN(C)CC3)c3ccccc3[n+]2C)ccc1F, the Kd [1] was 11.7 µM and the Activity [2] was “inactive”.

For COc1cc(/C=C/c2cc(N3CCOCC3)c3ccccc3[n+]2C)cc(OC)c1O, the Kd [1] was 27.1 µM and the Activity [2] was “inactive”.

In the case of COc1cc(/C=C/c2cc(N3CCN(C)CC3)c3ccccc3[n+]2C)ccc1N1CCOCC1, the Kd [1] is reported as 33 µM and the Activity [2] is reported as “inactive”.

For CCn1c2ccccc2c2cc(/C=C/c3ccc4ccccc4n3)ccc21, the Kd [1] was > 50 µM and the Activity [2] was “inactive”.

For CCn1c2ccccc2c2cc(/C=C/c3cc(N4CCCCC4)c4ccccc4n3)ccc21, the Kd [1] was > 50 µM and the Activity [2] was “inactive”.

For CN1CCN(c2cc(/C=C/c3cc4ccccc4[nH]3)[n+](C)c3ccccc23)CC1, the Activity (HeLa) was 116%, the IC50 at 48 h [3] was 18.6 µM and the Kd [1] was 1.8 µM. The IC50 at 24 h [4] was > 50 µM and the Activity [2] was “inactive”.

In the case of C[n+]1c(/C=C/c2cc([N+](=O)[O-])ccc2O)ccc2ccccc21, the Kd [1] is reported as 46.3 µM and the Activity [2] is reported as “inactive”.

In the case of COc1cc(/C=C/c2cc(N3CCN(C)CC3)c3ccccc3[n+]2C)cc(OC)c1OC, the Kd [1] is reported as 10.9 µM and the Activity [2] is reported as “inactive”.

With C[n+]1c(/C=C/c2cc([N+](=O)[O-])ccc2O)cc(N2CCOCC2)c2ccccc21 the Kd [1] was > 50 µM, the IC50 at 24 h [4] was 17.3 µM and the Activity [2] was “inactive”.

Molecule CN1CCN(c2cc(/C=C/c3cc([N+](=O)[O-])ccc3O)[n+](C)c3ccccc23)CC1 has an Activity (HeLa) of 98.7%, an IC50 at 48 h [3] of 21.5 µM and a Kd [1] of 16.3 µM. The IC50 at 24 h [4] was > 50 µM and the Activity [2] was “inactive”.

For COc1cc(/C=C/c2cc(N3CCN(C)CC3)c3ccccc3[n+]2C)cc(OC)c1O, the Activity (HeLa) was 108%, the IC50 at 48 h [3] was 25.8 µM and the Kd [1] was 16.5 µM. For the same molecule, the IC50 at 24 h [4] was > 50 µM and the Activity [2] was “inactive”.

For CN1CCN(c2cc(/C=C/c3ccc(O)cc3)[n+](C)c3ccccc23)CC1, the Kd [1] was 8.4 µM and the Activity [2] was “inactive”.

With CN1CCN(c2cc(/C=C/c3ccccc3)[n+](C)c3ccccc23)CC1 the Activity (HeLa) was 91.5%, the IC50 at 48 h [3] was 36.3 µM and the Kd [1] was 33.3 µM. The IC50 at 24 h [4] was > 50 µM and the Activity [2] was “inactive”.

In the case of CCn1c2ccccc2c2cc(/C=C/c3cc(N4CCN(C)CC4)c4ccccc4n3)ccc21, the Kd [1] is reported as > 50 µM and the Activity [2] is reported as “inactive”.

C[n+]1c(/C=C/c2ccc(N3CCOCC3)cc2)ccc2ccccc21 gave an Activity (HeLa) of 92%, an IC50 at 48 h [3] of 23.3 µM and a Kd [1] of 15.8 µM. The IC50 at 24 h [4] was 43.4 µM and the Activity [2] was “inactive”.

For CCn1c2ccccc2c2cc(/C=C/c3cc(N4CCN(CCO)CC4)c4ccccc4[n+]3C)ccc21, the Kd [1] was 32.1 µM and the Activity [2] was “inactive”.

For COc1cc(/C=C/c2ccc3ccccc3[n+]2C)ccc1N1CCOCC1, the Activity (HeLa) was 102%, the IC50 at 48 h [3] was 49.1 µM and the Kd [1] was 28.2 µM. The IC50 at 24 h [4] was 32.8 µM and the Activity [2] was “inactive”.

For CCn1c2ccccc2c2cc(/C=C/c3cc(N4CCCCC4)c4ccccc4[n+]3C)ccc21, the Kd [1] was > 50 µM and the Activity [2] was “inactive”.

In the case of COc1cc(/C=C/c2ccc3ccccc3[n+]2C)cc(OC)c1O, the Kd [1] is reported as 20.5 µM and the Activity [2] is reported as “inactive”.

For COc1cc(/C=C/c2cc(N3CCCCC3)c3ccccc3[n+]2C)cc(OC)c1O, the Kd [1] was 25 µM and the Activity [2] was “inactive”.

For C[n+]1c(/C=C/c2ccccc2)ccc2ccccc21, the Activity (HeLa) was 101%, the IC50 at 48 h [3] was > 50 µM and the Kd [1] was > 50 µM. For the same molecule, the IC50 at 24 h [4] was > 50 µM and the Activity [2] was “inactive”.

For CN1CCN(c2cc(/C=C/c3ccc(N4CCOCC4)cc3)[n+](C)c3ccccc23)CC1, the Activity (HeLa) was 137%, the IC50 at 48 h [3] was 29.3 µM and the Kd [1] was 2.6 µM. The IC50 at 24 h [4] was > 50 µM and the Activity [2] was “inactive”.

For CCn1c2ccccc2c2cc(/C=C/c3cc(N4CCN(CCCN(C)C)CC4)c4ccccc4[n+]3C)ccc21, the Kd [1] was 45 µM and the Activity [2] was “inactive”.

With COc1cc(/C=C/c2ccc3ccccc3[n+]2C)cc(OC)c1OC the Kd [1] was 9.3 µM and the Activity [2] was “inactive”.

In the case of C[n+]1c(/C=C/c2cc([N+](=O)[O-])ccc2O)cc(N2CCCCC2)c2ccccc21, the Kd [1] is reported as > 50 µM and the Activity [2] is reported as “inactive”.
